Data: publication PMC6543826 (Bioorganic chemistry, 2018)
Where “and” joins values, the source holds several entries; their conditions need not be identical. Equal entries are not always repeated.

Key:
CCRF-CEM = experiment: cells; type: cell-based; settings: 10^−5 M, 48 h
HL-60 (TB) = experiment: cells; type: cell-based; settings: HL-60(TB), 10^−5 M, 48 h
K-562 = experiment: cells; type: cell-based; settings: K-562, 10^−5 M, 48 h
MOLT-4 = experiment: cells; type: cell-based; settings: MOLT-4, 10^−5 M, 48 h
HOP-62 = experiment: cells; type: cell-based; settings: HOP-62, 10^−5 M, 48 h
NCI-H23 = experiment: cells; type: cell-based; settings: NCI-H23, 10^−5 M, 48 h
NCI-H460 = experiment: cells; type: cell-based; settings: NCI-H460, 10^−5 M, 48 h
HCC-2998 = experiment: cells; type: cell-based; settings: HCC-2998, 10^−5 M, 48 h
HCT-116 = experiment: cells; type: cell-based; settings: HCT-116, 10^−5 M, 48 h
HCT-15 = experiment: cells; type: cell-based; settings: HCT-15, 10^−5 M, 48 h
HT29 = experiment: cells; type: cell-based; settings: HT29, 10^−5 M, 48 h
KM 12 = experiment: cells; type: cell-based; settings: KM 12, 10^−5 M, 48 h
SNB-75 = experiment: cells; type: cell-based; settings: SNB-75, 10^−5 M, 48 h
U251 = experiment: cells; type: cell-based; settings: U251, 10^−5 M, 48 h
MALME-3M = experiment: cells; type: cell-based; settings: MALME-3M, 10^−5 M, 48 h
M14 = experiment: cells; type: cell-based; settings: M14, 10^−5 M, 48 h
MDA-MB-435 = experiment: cells; type: cell-based; settings: MDA-MB-435, 10^−5 M, 48 h
SK-MEL-2 = experiment: cells; type: cell-based; settings: SK-MEL-2, 10^−5 M, 48 h
SK-MEL-28 = experiment: cells; type: cell-based; settings: SK-MEL-28, 10^−5 M, 48 h
SK-MEL-5 = experiment: cells; type: cell-based; settings: SK-MEL-5, 10^−5 M, 48 h
UACC-62 = experiment: cells; type: cell-based; settings: UACC-62, 10^−5 M, 48 h
IGROV1 = experiment: cells; type: cell-based; settings: IGROV1, 10^−5 M, 48 h
OVCAR-4 = experiment: cells; type: cell-based; settings: OVCAR-4, 10^−5 M, 48 h
OVCAR-5 = experiment: cells; type: cell-based; settings: OVCAR-5, 10^−5 M, 48 h
SK-OV-3 = experiment: cells; type: cell-based; settings: SK-OV-3, 10^−5 M, 48 h
RXF 393 = experiment: cells; type: cell-based; settings: RXF 393, 10^−5 M, 48 h
SN12C = experiment: cells; type: cell-based; settings: 10^−5 M, 48 h
PC-3 = experiment: cells; type: cell-based; settings: PC-3, 10^−5 M, 48 h
BT-549 = experiment: cells; type: cell-based; settings: BT-549, 10^−5 M, 48 h
T-47D = experiment: cells; type: cell-based; settings: T-47D, 10^−5 M, 48 h
MDA-MB-468 = experiment: cells; type: cell-based; settings: MDA-MB-468, 10^−5 M, 48 h
ERK1 = ERK1 (Homo sapiens, UniProt P27361); experiment: in vitro radioactive kinase assay, Ets-1 phosphorylation by ERK1; type: biochemical
Method in brief: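 Radiometric assay at 28–30 °C in 25 mM HEPES pH 7.5, 50 mM KCl, 0.1 mM EDTA/EGTA, 2 mM DTT, 11 mM MgCl2, 10 μg mL−1 BSA and 5% DMSO (final). 2 nM activated ERK1 was used with 10 μM His-Ets-1 (1–138). Reactions were started with [γ-32P]ATP (10 or 100 μM). IC50 came from fitting rate versus inhibitor concentration to a hyperbolic decay equation.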

JNK2 = JNK2 (Homo sapiens, UniProt P45984); experiment: in vitro kinase assay, GST-c-Jun; type: biochemical
p38MAPKα = p38MAPKα (Homo sapiens, UniProt Q16539); experiment: in vitro kinase assay, GST-ATF2; type: biochemical
[1] = tested on: NCI-60 panel of tumor cell lines

Chain of p38MAPKα (Q16539 whole entry): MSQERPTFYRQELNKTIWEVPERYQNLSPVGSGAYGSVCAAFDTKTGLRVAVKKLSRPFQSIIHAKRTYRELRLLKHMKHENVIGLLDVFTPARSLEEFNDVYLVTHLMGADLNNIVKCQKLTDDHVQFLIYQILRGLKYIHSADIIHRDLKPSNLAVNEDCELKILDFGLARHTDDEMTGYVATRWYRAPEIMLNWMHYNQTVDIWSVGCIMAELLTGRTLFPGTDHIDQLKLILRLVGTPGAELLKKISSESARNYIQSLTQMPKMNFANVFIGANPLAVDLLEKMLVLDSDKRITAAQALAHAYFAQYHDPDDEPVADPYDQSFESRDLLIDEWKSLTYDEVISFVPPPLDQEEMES
Chain of JNK2 (P45984 whole entry): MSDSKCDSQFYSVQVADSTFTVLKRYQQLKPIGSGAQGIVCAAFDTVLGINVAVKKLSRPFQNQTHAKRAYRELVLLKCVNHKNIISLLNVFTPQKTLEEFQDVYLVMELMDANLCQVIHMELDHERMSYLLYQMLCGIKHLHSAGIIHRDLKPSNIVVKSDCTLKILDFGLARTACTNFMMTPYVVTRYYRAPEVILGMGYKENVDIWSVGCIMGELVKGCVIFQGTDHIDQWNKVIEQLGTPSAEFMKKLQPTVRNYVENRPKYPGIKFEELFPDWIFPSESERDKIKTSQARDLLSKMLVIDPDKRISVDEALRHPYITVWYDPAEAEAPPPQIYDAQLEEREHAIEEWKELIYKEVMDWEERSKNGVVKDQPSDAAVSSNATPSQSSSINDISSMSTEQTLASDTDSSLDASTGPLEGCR
Chain of ERK1 (P27361 whole entry, species assumed): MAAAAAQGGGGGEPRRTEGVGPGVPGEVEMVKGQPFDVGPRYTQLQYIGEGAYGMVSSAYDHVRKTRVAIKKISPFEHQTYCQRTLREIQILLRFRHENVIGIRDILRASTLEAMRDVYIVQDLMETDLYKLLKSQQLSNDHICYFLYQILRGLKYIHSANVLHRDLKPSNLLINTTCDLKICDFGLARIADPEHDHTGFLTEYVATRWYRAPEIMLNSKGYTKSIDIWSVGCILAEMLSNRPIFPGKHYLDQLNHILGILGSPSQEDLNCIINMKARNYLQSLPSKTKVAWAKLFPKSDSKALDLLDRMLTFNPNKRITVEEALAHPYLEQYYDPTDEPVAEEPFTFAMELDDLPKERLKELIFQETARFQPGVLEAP

O=C1c2ccccc2C(=O)c2c1oc1c2c(=O)[nH]c2ccccc21 [3a, Naphtho[2′,3′:4,5]furo[3,2-c]quinoline-6,7,12(5H)-trione] was tested, and the “Growth percent (G%)” value (CCRF-CEM) was 20.72%, the “Growth percent (G%)” value (HL-60 (TB)) was 2.26% and the “Growth percent (G%)” value (K-562) was 55.20%. For the same molecule, the “Growth percent (G%)” value (MOLT-4) was 5.55%, the “Growth percent (G%)” value (HOP-62) was 118.63% and the “Growth percent (G%)” value (NCI-H23) was 65.95%. For the same molecule, the “Growth percent (G%)” value (NCI-H460) was 68.27%, the “Growth percent (G%)” value (HCC-2998) was 102.57% and the “Growth percent (G%)” value (HCT-116) was 55.46%. The “Growth percent (G%)” value (HCT-15) was 44.70%, the “Growth percent (G%)” value (HT29) was 102.52% and the “Growth percent (G%)” value (KM 12) was 66.22%. For the same molecule, the “Growth percent (G%)” value (SNB-75) was 112.98%, the “Growth percent (G%)” value (U251) was 79.04% and the “Growth percent (G%)” value (MALME-3M) was 124.29%. The “Growth percent (G%)” value (M14) was 73.38%, the “Growth percent (G%)” value (MDA-MB-435) was 83.72% and the “Growth percent (G%)” value (SK-MEL-2) was 76.92%. The “Growth percent (G%)” value (SK-MEL-28) was 112.03%, the “Growth percent (G%)” value (SK-MEL-5) was 79.73% and the “Growth percent (G%)” value (UACC-62) was 88.73%. The “Growth percent (G%)” value (IGROV1) was 55.11%, the “Growth percent (G%)” value (OVCAR-4) was −5.49% and the “Growth percent (G%)” value (OVCAR-5) was 102.37%. For the same molecule, the “Growth percent (G%)” value (SK-OV-3) was 104.46%, the “Growth percent (G%)” value (RXF 393) was 97.24% and the “Growth percent (G%)” value (SN12C) was 70.40%. For the same molecule, the “Growth percent (G%)” value (PC-3) was 65.49%, the “Growth percent (G%)” value (BT-549) was 73.94% and the “Growth percent (G%)” value (T-47D) was 22.52%. The “Growth percent (G%)” value (MDA-MB-468) was −8.43%, the IC50 (ERK1; ERK1 IC50, 100 μM ATP, 10 μM Ets-1) was 9.12 ± 1.1 µM and the IC50 (ERK1; IC50 towards inhibiting ERK, ERK isoform not given) was roughly 9 µM. The IC50 (JNK2) was greater than 200 µM, the “ability to inhibit JNK2 (in words)” value (JNK2) was “did not show any ability to inhibit” and the “ability to inhibit p38MAPKα (in words)” value (p38MAPKα) was “did not show any ability to inhibit”. For the same molecule, the IC50 (p38MAPKα; p38MAPKα IC50, 10 μM GST-ATF2) was greater than 200 µM, the “NCI Cytotoxicity Screening Average G%” value ([1]; Table 4, 10 μM one-dose screen) was 68% and the “Average G%” value ([1]; average over tested NCI-60 cell lines, 10^−5 M (10 μM), 48 h) was 68% and 68.19%.
